Measurements: ChEMBL document CHEMBL4145441, “Discovery of N-(5-((5-chloro-4-((2-(isopropylsulfonyl)phenyl)amino)pyrimidin-2-yl)amino)-4-methoxy-2-(4-methyl-1,4-diazepan-1-yl)phenyl)acrylamide (CHMFL-ALK/EGFR-050) as a potent ALK/EGFR dual kinase inhibitor capable of overcoming a variety of ALK/EGFR associated drug resistant mutants in NSCLC” (Eur J Med Chem, 2017)
Calls of active or inactive are those of the source. No cut-off for these calls is given here.

Assays:
[1] = Cmax in Sprague-Dawley rat at 10 mg/kg, po; assay type: ADME, organism-based; set-up: dose 10 mg/kg, route oral; conditions: in vivo
How it was run: (§1)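 Rats dosed once intravenously at 1 mg/kg or orally at 10 mg/kg. Plasma exposure parameters derived: AUC0-t, AUC0-∞, MRT(0-t), Cmax, Tmax, T1/2 and oral bioavailability (F%). Values reported as mean ± spread.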

[2] = Tmax in Sprague-Dawley rat at 1 mg/kg, iv; assay type: ADME, organism-based; conditions: in vivo
How it was run: (§2)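 Pharmacokinetics in rats given a single dose either intravenously at 1 mg/kg or orally at 10 mg/kg. Plasma parameters derived include AUC0-t, AUC0-∞, MRT(0-t), Cmax, Tmax, T1/2 and oral F (%).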

[3] = target: ALK tyrosine kinase receptor (Homo sapiens, UniProt Q9UM73, L1196M); assay: Inhibition of recombinant human N-terminal GST/His6-fused ALK L1196M mutant expressed in Sf9 insect cells using Tyr 1 peptide as substrate after 1 hr by Z-LYTE assay
[4] = system: NCI-H3122; assay: Antiproliferative activity against human NCI-H3122 cells harboring EML4-fused ALK varian1 after 72 hrs by CellTiter-Glo assay; assay type: functional; conditions: NCI-H3122, 72 h
How it was run: (§3)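 Antiproliferative GI50 against H1975 and H3122 cells; each GI50 value obtained from triplicate testing.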

[5] = system: HCC827; assay: Antiproliferative activity against human HCC827 cells harboring EGFR del19 mutant after 72 hrs by CellTiter-Glo assay; assay type: functional; conditions: HCC827, 72 h
[6] = organism: Homo sapiens; assay: Selectivity ratio of GI50 for inhibition of TEL-fused EGFR C797S mutant (unknown origin) expressed in mouse BAF3 cells assessed as decrease in cell proliferation to GI50 for TEL-fused EGFR (unknown origin) expressed in mouse BAF3 cells assessed as decrease in cell proliferation; assay type: cell-based
[7] = system: PC-9; assay: Induction of apoptosis in human PC9 cells assessed as increase in cleaved caspase-3 expression level at 300 nM to 1 uM after 24 hrs by Western blot method; assay type: functional, cell-based
[8] = target: ALK tyrosine kinase receptor (Homo sapiens, UniProt Q9UM73, F1174L); assay: Inhibition of recombinant human N-terminal GST/His6-fused ALK F1174L mutant expressed in Sf9 insect cells using Tyr 1 peptide as substrate after 1 hr by Z-LYTE assay
[9] = target: T1, Epidermal growth factor receptor (Homo sapiens, UniProt P00533); assay: Inhibition of EGFR in human PC9 cells assessed as inhibition of ERK-1/2 phosphorylation at Thr202/Tyr204 residues at 30 nM after 4 hrs by immunoblotting method; assay type: cell-based
[10] = target: T1, Epidermal growth factor receptor; assay: Inhibition of recombinant human wild-type His-tagged EGFR expressed in mammalian expression system using Tyr 4 peptide as substrate after 1 hr in presence of ATP by Z-LYTE kinase assay
[11] = system: ALK tyrosine kinase receptor (Homo sapiens), Q9UM73 [C1156Y]
[12] = system: NCI-H1975; assay: Antitumor activity against human NCI-H1975 cells xenografted in nu/nu mouse assessed as tumor weight at 10 mg/kg, po qd administered for 21 days (reference value: 6.05g)
[13] = system: NCI-H1975; assay: Cell cycle arrest in human NCI-H1975 cells assessed as accumulation at G0/G1 phase at 0.03 to 1 uM after 24 hrs by propidium iodide/RNase staining-based flow cytometry; assay type: functional
[14] = target: Epidermal growth factor receptor (Homo sapiens, UniProt P00533, L858R); assay: Inhibition of recombinant human GST-tagged EGFR L858R mutant expressed in Baculovirus expression system using Tyr 4 peptide as substrate after 1 hr in presence of ATP by Z-LYTE assay
[15] = AUC (0 to infinity) in Sprague-Dawley rat at 1 mg/kg, iv; assay type: ADME, organism-based; set-up: dose 1 mg/kg, route intravenous, time infinity; conditions: in vivo; how it was run: as §1
[16] = system: NCI-H3122; assay: Antitumor activity against human NCI-H3122 cells xenografted in nu/nu mouse assessed as tumor growth inhibition at 20 mg/kg, po qd administered for 28 days; assay type: functional; conditions: 672 h, read-out: TGI
[17] = target: T1, Epidermal growth factor receptor; assay: Inhibition of EGFR in human A549 cells assessed as reduction in EGF-induced P70S6K phosphorylation at Thr389 residue up to 3 uM after 4 hrs by immunoblotting method; assay type: cell-based
[18] = system: NCI-H1355; assay: Antiproliferative activity against human NCI-H1355 cells harboring wild-type EGFR after 72 hrs by CellTiter-Glo assay; assay type: functional; conditions: NCI-H1355, 72 h
[19] = system: PC-9; assay: Induction of apoptosis in human PC9 cells assessed as increase in cleaved PARP expression level at 300 nM to 1 uM after 24 hrs by Western blot method; assay type: functional, cell-based
[20] = target: T2, ALK tyrosine kinase receptor (Homo sapiens, UniProt Q9UM73)
[21] = MRT (0 to t) in Sprague-Dawley rat at 10 mg/kg, po; assay type: ADME, organism-based; conditions: in vivo; how it was run: as §2
[22] = organism: Homo sapiens; assay: Selectivity index, ratio of IC50 for recombinant human GST-tagged EGFR L858R mutant to IC50 for recombinant human GST-tagged EGFR T790M mutant
[23] = target: T1, Epidermal growth factor receptor; assay: Inhibition of TEL-fused EGFR (unknown origin) expressed in mouse BAF3 cells assessed as decrease in cell proliferation after 72 hrs by CellTiter-Glo assay; assay type: cell-based
[24] = AUC (0 to t) in Sprague-Dawley rat at 10 mg/kg, po; assay type: ADME, organism-based; conditions: in vivo; how it was run: as §1
[25] = system: NCI-H2122; assay: Antiproliferative activity against human NCI-H2122 cells harboring wild-type EGFR after 72 hrs by CellTiter-Glo assay; assay type: functional; conditions: NCI-H2122, 72 h
[26] = target: T2, ALK tyrosine kinase receptor; assay: Reversible inhibition of ALK phosphorylation at Tyr1604 residue in human NCI-H3122 cells at 30 to 300 nM measured 1 to 24 hrs post compound wash out by immunoblotting method; assay type: cell-based
[27] = system: NCI-H1975; assay: Growth inhibition of human NCI-H1975 cells after 72 hrs by CellTiter-Glo assay; assay type: functional; conditions: NCI-H1975, 72 h; how it was run: as §3
[28] = target: T1, Epidermal growth factor receptor; assay: Inhibition of EGFR in human A549 cells assessed as reduction in EGF-induced AKT phosphorylation at Ser473 residue up to 3 uM after 4 hrs by immunoblotting method; assay type: cell-based
[29] = Half life in Sprague-Dawley rat at 1 mg/kg, iv; assay type: ADME, organism-based; conditions: in vivo; how it was run: as §1
[30] = AUC (0 to t) in Sprague-Dawley rat at 1 mg/kg, iv; assay type: ADME, organism-based; conditions: in vivo; how it was run: as §1
[31] = organism: Homo sapiens; assay: Selectivity index, ratio of IC50 for recombinant human GST-tagged EGFR L858R mutant to IC50 for recombinant human GST-tagged EGFR L858R/T790M mutant
[32] = system: NCI-H3122; assay: Induction of apoptosis in human NCI-H3122 cells xenografted in po dosed nu/nu mouse administered for 28 days by DAB-chromogen-based TUNEL assay; assay type: functional, organism-based
[33] = target: T1, Epidermal growth factor receptor; assay: Inhibition of EGFR in human NCI-H1975 cells assessed as inhibition of ERK-1/2 phosphorylation at Thr202/Tyr204 residues at 30 nM after 4 hrs by immunoblotting method; assay type: cell-based

T1 sequence (P00533 whole entry): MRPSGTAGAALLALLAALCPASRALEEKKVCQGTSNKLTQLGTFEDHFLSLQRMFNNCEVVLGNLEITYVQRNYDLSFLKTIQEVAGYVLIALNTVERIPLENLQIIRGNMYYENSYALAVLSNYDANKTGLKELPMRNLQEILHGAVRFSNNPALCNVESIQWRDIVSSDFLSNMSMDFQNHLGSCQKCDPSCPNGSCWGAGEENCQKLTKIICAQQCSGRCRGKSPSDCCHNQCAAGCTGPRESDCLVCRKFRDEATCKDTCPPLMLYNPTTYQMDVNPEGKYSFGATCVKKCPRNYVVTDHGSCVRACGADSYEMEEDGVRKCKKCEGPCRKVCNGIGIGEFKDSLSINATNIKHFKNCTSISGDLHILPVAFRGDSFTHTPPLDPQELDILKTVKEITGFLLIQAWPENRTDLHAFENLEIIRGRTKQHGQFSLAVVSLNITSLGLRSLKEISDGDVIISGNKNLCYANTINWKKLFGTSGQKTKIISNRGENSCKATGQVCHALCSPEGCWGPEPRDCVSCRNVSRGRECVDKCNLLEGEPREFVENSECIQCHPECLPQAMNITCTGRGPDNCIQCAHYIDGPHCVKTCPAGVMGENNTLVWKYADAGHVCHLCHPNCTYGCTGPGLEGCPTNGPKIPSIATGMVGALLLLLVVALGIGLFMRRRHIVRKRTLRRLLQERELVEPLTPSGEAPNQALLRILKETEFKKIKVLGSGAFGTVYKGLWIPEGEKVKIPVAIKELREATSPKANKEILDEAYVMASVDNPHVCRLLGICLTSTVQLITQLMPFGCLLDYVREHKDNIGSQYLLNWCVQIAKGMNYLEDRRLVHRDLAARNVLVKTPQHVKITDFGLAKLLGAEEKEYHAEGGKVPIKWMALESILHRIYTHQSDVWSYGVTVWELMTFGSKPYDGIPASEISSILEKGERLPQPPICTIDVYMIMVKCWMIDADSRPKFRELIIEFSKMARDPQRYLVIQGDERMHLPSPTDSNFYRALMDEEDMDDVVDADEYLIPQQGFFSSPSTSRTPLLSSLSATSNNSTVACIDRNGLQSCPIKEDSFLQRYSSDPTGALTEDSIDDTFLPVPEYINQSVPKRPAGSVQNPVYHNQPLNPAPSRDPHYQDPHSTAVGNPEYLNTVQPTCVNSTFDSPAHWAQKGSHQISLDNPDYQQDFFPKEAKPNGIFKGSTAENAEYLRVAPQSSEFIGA
T2 sequence (Q9UM73 19-1620 limits assumed): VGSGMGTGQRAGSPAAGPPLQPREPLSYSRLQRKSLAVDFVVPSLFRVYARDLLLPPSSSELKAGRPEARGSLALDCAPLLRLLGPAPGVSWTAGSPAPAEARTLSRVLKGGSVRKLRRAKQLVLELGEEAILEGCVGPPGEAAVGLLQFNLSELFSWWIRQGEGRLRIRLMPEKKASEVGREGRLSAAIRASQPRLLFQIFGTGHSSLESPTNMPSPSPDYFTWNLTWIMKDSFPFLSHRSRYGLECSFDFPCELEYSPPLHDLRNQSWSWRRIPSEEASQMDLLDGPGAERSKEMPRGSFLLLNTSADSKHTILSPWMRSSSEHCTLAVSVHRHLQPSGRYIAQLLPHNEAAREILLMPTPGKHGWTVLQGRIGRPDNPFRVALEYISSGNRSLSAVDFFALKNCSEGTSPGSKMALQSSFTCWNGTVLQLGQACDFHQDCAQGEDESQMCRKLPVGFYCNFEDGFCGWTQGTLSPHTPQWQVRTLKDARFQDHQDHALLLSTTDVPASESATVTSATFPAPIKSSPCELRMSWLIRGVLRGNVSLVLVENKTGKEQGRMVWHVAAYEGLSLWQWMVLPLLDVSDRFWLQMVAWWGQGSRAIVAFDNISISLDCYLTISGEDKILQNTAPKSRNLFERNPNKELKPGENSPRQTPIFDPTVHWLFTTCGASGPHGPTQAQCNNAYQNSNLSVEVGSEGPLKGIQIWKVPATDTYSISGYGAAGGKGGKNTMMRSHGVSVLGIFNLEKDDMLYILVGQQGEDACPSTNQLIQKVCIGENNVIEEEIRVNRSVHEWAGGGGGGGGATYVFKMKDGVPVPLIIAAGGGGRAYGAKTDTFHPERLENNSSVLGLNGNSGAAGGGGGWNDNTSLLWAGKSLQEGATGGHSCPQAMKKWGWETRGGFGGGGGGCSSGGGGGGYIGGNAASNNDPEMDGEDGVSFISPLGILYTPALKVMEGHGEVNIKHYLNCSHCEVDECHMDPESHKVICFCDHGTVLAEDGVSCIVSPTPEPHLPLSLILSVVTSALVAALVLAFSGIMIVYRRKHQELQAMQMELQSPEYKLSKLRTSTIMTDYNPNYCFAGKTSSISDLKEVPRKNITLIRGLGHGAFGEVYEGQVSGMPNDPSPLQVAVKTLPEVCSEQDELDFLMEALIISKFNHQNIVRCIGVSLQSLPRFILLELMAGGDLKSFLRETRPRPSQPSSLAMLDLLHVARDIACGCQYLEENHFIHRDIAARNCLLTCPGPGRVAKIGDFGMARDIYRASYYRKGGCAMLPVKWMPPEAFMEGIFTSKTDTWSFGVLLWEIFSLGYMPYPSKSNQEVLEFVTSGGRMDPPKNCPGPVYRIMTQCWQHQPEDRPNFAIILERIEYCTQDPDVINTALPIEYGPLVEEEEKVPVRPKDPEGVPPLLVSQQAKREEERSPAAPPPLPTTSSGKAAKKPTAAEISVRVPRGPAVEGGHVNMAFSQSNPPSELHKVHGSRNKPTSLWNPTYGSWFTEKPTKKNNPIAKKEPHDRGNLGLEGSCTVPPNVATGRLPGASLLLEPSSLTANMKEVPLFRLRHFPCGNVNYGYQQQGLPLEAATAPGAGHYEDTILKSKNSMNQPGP
Sequence of ALK tyrosine kinase receptor (Homo sapiens), Q9UM73 [C1156Y] (Q9UM73 whole entry C1156Y, looked up): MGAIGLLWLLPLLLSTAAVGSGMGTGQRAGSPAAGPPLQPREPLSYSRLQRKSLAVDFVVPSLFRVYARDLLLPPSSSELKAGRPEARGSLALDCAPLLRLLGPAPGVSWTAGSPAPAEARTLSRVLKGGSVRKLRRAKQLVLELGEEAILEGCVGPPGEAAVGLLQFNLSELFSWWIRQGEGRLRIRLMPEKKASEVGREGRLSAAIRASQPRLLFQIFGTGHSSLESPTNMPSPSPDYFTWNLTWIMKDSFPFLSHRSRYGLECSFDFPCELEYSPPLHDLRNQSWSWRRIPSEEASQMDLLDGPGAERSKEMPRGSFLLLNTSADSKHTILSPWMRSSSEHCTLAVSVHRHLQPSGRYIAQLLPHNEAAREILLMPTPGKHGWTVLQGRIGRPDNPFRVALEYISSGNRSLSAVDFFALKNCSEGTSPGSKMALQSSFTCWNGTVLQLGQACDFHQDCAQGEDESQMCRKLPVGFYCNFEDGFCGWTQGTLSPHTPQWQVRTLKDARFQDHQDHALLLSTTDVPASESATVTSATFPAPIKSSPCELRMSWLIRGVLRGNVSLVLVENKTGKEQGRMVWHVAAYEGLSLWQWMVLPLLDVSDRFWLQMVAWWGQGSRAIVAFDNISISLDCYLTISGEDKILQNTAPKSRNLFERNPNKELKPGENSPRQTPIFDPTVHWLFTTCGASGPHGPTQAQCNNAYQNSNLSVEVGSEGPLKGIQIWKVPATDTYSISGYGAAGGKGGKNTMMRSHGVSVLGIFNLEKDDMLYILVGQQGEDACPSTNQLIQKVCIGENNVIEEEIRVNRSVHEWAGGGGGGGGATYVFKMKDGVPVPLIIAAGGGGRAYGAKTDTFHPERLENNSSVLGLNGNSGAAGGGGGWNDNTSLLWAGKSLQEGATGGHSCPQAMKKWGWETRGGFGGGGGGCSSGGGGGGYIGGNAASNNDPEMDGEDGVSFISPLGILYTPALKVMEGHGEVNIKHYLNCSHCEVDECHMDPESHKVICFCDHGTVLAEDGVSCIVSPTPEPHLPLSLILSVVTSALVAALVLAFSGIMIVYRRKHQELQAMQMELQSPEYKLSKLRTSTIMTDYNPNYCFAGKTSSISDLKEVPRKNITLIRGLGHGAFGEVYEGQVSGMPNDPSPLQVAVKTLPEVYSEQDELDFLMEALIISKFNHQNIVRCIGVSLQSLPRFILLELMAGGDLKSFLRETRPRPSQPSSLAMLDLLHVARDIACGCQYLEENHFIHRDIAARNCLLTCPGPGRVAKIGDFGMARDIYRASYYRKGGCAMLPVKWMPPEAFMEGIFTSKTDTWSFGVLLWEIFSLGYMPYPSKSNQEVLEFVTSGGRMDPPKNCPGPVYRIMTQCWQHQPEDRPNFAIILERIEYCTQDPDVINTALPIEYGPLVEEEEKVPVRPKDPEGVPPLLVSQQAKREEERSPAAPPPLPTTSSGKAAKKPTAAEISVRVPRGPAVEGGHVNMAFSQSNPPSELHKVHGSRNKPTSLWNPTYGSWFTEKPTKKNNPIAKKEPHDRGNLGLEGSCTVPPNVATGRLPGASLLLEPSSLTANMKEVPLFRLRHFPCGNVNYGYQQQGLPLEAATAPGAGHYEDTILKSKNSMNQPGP
Sequence of ALK tyrosine kinase receptor (Homo sapiens, UniProt Q9UM73, L1196M) (Q9UM73 19-1620 L1196M limits assumed): as the sequence (Q9UM73 19-1620 limits assumed) above, with L1178M counted along it
Sequence of ALK tyrosine kinase receptor (Homo sapiens, UniProt Q9UM73, F1174L) (Q9UM73 19-1620 F1174L limits assumed): as the sequence (Q9UM73 19-1620 limits assumed) above, with F1156L counted along it

What does the source list for `C=CC(=O)Nc1cc(Nc2ncc(Cl)c(Nc3ccccc3S(=O)(=O)C(C)C)n2)c(OC)cc1N1CCCN(C)CC1`?
Cmax [1]: 283 ng/mL; Tmax [2]: 1.02 min; IC50 [3]: 0.59 nM; GI50 [4]: < 0.3 nM; GI50 [5]: 6.2 nM; RatioGI50 [6]: 15; Activity [7]: Active; IC50 [8]: 0.92 nM; inhibition [9]: Active; IC50 [10]: 108 nM; GI50 [11]: 6.9 nM; Activity [12]: 1.58 g; Activity [13]: Active; IC50 [14]: 82.5 nM; AUC(0-inf) [15]: 720 ng·h/mL; inhibition in vivo at 20 mg/kg [16]: 68.3%; inhibition [17]: inactive; GI50 [18]: 1400 nM; Activity [19]: Active; GI50 [20]: 1 nM; MRT last [21]: 247 min; Ratio IC50 [22]: 20 to 30; GI50 [23]: 16 nM; AUC(0-t) [24]: 1140 ng·h/mL; GI50 [25]: 1800 nM; inhibition [26]: Active; GI50 [27]: 15 nM; inhibition [28]: inactive; half-life [29]: 59.5 min; AUC(0-t) [30]: 707 ng·h/mL; Ratio IC50 [31]: 20 to 30; Activity [32]: Dose-dependent effect; inhibition [33]: Active
